Entries after “also recorded” stand apart in the source; their conditions may differ.
Tests used:
[1] = Microsomal stability assay; format: in vitro ADME; conditions: mouse, pooled mouse liver microsomes
How it was run: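 Pooled mouse liver microsomes (1 μg/μL protein) preincubated 10 min at 37 °C with test compound (4 μM final). Started with NADPH (2 mM final) and incubated 1 h at 37 °C with shaking. Zero-time and end samples quenched in 5:1 acetonitrile:water and centrifuged. Indomethacin added as internal standard. Quantified by triple-quadrupole LC-MS/MS in MRM mode; % remaining at 1 h.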

Plasma stability assay = format: in vitro ADME; conditions: male, C57BL/6, mouse
How it was run: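 Plasma from male C57BL/6 mice, diluted 1:1 with PBS and warmed to 37 °C. Test compound added to 1 μM final and incubated 3 h at 37 °C with shaking. Zero-time and end samples quenched in 5:1 acetonitrile:water and centrifuged. Indomethacin added as internal standard. Quantified by LC-MS/MS in MRM mode; % remaining at 3 h.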

H4 cells = assay: Cell viability assay, thapsigargin as stressor; format: cell-based, human; conditions: 7.5 μM thapsigargin; for EC50: read-out: H4 EC50 ± SEM, cytoprotection, dose-response; for cytoprotective activity against thapsigargin-induced cell death (in words): H4 cells
How it was run: (§1)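 Cells plated overnight at 37 °C, 5% CO2 in phenol red-free DMEM with 2% FBS (SH-SY5Y 4 × 10^4, H4 2.5 × 10^3 cells/well). Test compound in dose–response for 2 h, then thapsigargin 7.5 μM final for 18 h at 37 °C. Read by MTS absorbance at 490 nm. Viability % = background-subtracted (cell-free medium) relative to DMSO-only, no-thapsigargin wells. EC50 from dose–response curves. ≥3 repeats, mean ± SEM.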

SH-SY5Y cells = assay: Cell viability assay, thapsigargin as stressor; format: cell-based, human; conditions: 7.5 μM thapsigargin; for EC50: read-out: SH-SY5Y EC50 ± SEM, cytoprotection, dose-response; for cytoprotective activity against thapsigargin-induced cell death (in words): SH-SY5Y cells
How it was run: as §1

JNK = assay: Immunoblotting of thapsigargin-induced phospho-JNK in H4 cells; format: cell-based, human; conditions: compound 25 μM and 5 μM 2 h, then 20 μM thapsigargin 1 h, immunoblot
How it was run: (§2)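 H4 cells, 2.5 × 10^6 per 10 cm dish, grown overnight in phenol red-free DMEM with 2% FBS, then serum-starved 2 h. Test compound at 25 or 5 μM for 2 h, then thapsigargin 20 μM for 1 h. Lysed in RIPA buffer with protease and phosphatase inhibitors; protein measured by BCA. 50 μg run on 4–12% Bis-Tris SDS-PAGE and transferred to PVDF. Probed for phospho-p38, p38, phospho-JNK and JNK; HRP secondaries, ECL detection.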

p38 MAPK [2] = assay: Immunoblotting of thapsigargin-induced phospho-p38 MAPK in H4 cells; format: cell-based, human; conditions: compound 25 μM and 5 μM 2 h, then 20 μM thapsigargin 1 h, immunoblot
How it was run: as §2

[3] = tested on: panel of 46 receptors, ion channels, and transporters; assay: NIMH PDSP off-target panel; format: binding
p38 MAPK [4] = assay: Activity of p38 MAPK pathway, H4-CHOP-luciferase reporter cells; format: cell-based, human
How it was run: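 H4 cells stably carrying pFR-Luc and pFA-CHOP plasmids, 1000 cells/well, grown 24 h in 10% FBS DMEM, then switched to phenol red-free DMEM with 2% FBS. Test compound for 1 h at 37 °C (10 μM with thapsigargin or CDDO-IM; 20 μM with MG132; 50 μM with ionomycin). Read by Steady-Glo luminescence. RLU % = background-subtracted (compound-only wells) relative to inducer-only wells. ≥3 repeats, mean ± SEM, one-way ANOVA.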

SMILES | remaining at 1 h, 4 μM [1] [%] | remaining at 3 h, 1 μM (Plasma stability assay) [%] | EC50 (H4 cells) [µM] | EC50 (SH-SY5Y cells) [µM] | cytoprotective activity against thapsigargin-induced cell death (in words) (SH-SY5Y cells) | other results
CC1(C)CC(=O)C2=C(C1)Nc1cc(C(F)(F)F)ccc1NC2c1ccc(N2CCCC2)cc1 (centres unmarked) [4ee, 3,3-Dimethyl-11-(4-(pyrrolidin-1-yl)phenyl)-7-(trifluoromethyl)-2,3,4,5,10,11-hexahydro-1H-dibenzo[b,e][1,4]diazepin-1-one] | 1.8 ± 0.4 | 98.8 ± 3.7 | 18.8 ± 2.77 | 14 ± 0.18 |  | 
CC1(C)CC(=O)C2=C(C1)Nc1cc(C(F)(F)F)ccc1NC2c1ccc(N2CCCCC2)cc1 (centres unmarked) [4ff, 3,3-Dimethyl-11-(4-(piperidin-1-yl)phenyl)-7-(trifluoromethyl)-2,3,4,5,10,11-hexahydro-1H-dibenzo[b,e][1,4]diazepin-1-one] | 4.7 ± 1.7 | ≥ 100 | 19.5 ± 2.15 | 16 ± 0.82 |  | 
CCN(CC)c1ccc(C2Nc3ccc(C(=O)c4ccccc4)cc3NC3=C2C(=O)CC(C)(C)C3)cc1 (centres unmarked) [4hh, 7-Benzoyl-11-(4-(diethylamino)phenyl)-3,3-dimethyl-2,3,4,5,10,11-hexahydro-1H-dibenzo[b,e][1,4]diazepin-1-one] | 7.9 ± 6.3 | ≥ 100 |  |  | very strong cytoprotective activity | JNK activity (phosphorylation) in response to thapsigargin (JNK): significantly reduced; p38 activity (phosphorylation) in response to thapsigargin (p38 MAPK [2]): significantly reduced; off-target interactions in PDSP panel [3]: No significant off-target interactions were detected; p38 activation initiated by CDDO-IM (CHOP-luciferase RLU) (p38 MAPK [4]; 10 μM compound 1 h, CDDO-IM 600 nM 18 h): reduced p38 activation; p38 activation initiated by thapsigargin (CHOP-luciferase RLU) (p38 MAPK [4]; 10 μM compound 1 h, thapsigargin 20 nM 18 h): reduced p38 activation; p38 activity stimulated by MG132 (CHOP-luciferase RLU) (p38 MAPK [4]; 20 μM compound 1 h, MG132 740 nM 18 h): had no effect; p38 activation initiated by ionomycin (CHOP-luciferase RLU) (p38 MAPK [4]; 50 μM compound 1 h, ionomycin 120 nM 18 h): reduced p38 activation; calcium regulator-induced p38 MAPK activation (p38 MAPK [4]; H4-CHOP-luciferase reporter cells, inducers that disrupt calcium homeostasis): moderate inhibition; also recorded: inhibits
CC1(C)CC(=O)C2=C(C1)Nc1cc(C(=O)c3ccccc3)ccc1NC2c1ccc(N2CCCCC2)cc1 (centres unmarked) [4jj, 7-Benzoyl-3,3-dimethyl-11-(4-(piperidin-1-yl)phenyl)-2,3,4,5,10,11-hexahydro-1H-dibenzo[b,e][1,4]diazepin-1-one] | 12.9 ± 1.6 | ≥ 100 |  |  |  | 
CC1(C)CC(=O)C2=C(C1)Nc1cc(C(=O)c3ccccc3)ccc1NC2c1ccc(O)cc1 (centres unmarked) [4ll, 7-Benzoyl-11-(4-hydroxyphenyl)-3,3-dimethyl-2,3,4,5,10,11-hexahydro-1H-dibenzo[b,e] [1,4]diazepin-1-one] |  |  |  |  | devoid of cytoprotective activity | cytoprotective activity against thapsigargin-induced cell death (in words) (H4 cells): devoid of cytoprotective activity
CC1(C)CC(=O)C2=C(C1)Nc1cc(C(=O)c3ccccc3)ccc1NC2c1ccsc1 (centres unmarked) [4mm, 7-Benzoyl-3,3-dimethyl-11-(thiophen-3-yl)-2,3,4,5,10,11-hexahydro-1H-dibenzo[b,e] [1,4]diazepin-1-one] |  |  |  |  | devoid of cytoprotective activity; also recorded: does not | JNK activity (phosphorylation) in response to thapsigargin (JNK): had no effect; p38 activity (phosphorylation) in response to thapsigargin (p38 MAPK [2]): had no effect; cytoprotective activity against thapsigargin-induced cell death (in words) (H4 cells): devoid of cytoprotective activity
CN(C)c1ccc(C2Nc3ccc(Br)cc3NC3=C2C(=O)CC(C)(C)C3)cc1 (centres unmarked) [4s, 7-Bromo-11-(4-(dimethylamino)phenyl)-3,3-dimethyl-2,3,4,5,10,11-hexahydro-1H-dibenzo [b,e][1,4]diazepin-1-one] |  |  | 12.9 ± 0.92 |  |  | 
CC1(C)CC(=O)C2=C(C1)Nc1cc(Br)ccc1NC2c1ccc(N2CCCC2)cc1 (centres unmarked) [4t, 7-Bromo-3,3-dimethyl-11-(4-(pyrrolidin-1-yl)phenyl)-2,3,4,5,10,11-hexahydro-1H-dibenzo [b,e][1,4]diazepin-1-one] | 0.1 ± 0.1 | ≥ 100 |  | 14.6 ± 1.61 |  | 
CCCCN(CCCC)c1ccc(C2Nc3ccc(Br)cc3NC3=C2C(=O)CC(C)(C)C3)cc1 (centres unmarked) [4w, 7-Bromo-11-(4-(dibutylamino)phenyl)-3,3-dimethyl-2,3,4,5,10,11-hexahydro-1H-dibenzo [b,e][1,4]diazepin-1-one] |  |  | 13.1 ± 2.53 |  | but not in SH-SY5Y cells | 
CCN(CC)c1ccc(C2Nc3ccc(-c4ccccc4)cc3NC3=C2C(=O)CC(C)(C)C3)cc1 (centres unmarked) [4y, 11-(4-(Diethylamino)phenyl)-3,3-dimethyl-7-phenyl-2,3,4,5,10,11-hexahydro-1H-dibenzo [b,e][1,4]diazepin-1-one] | 1.8 ± 2.1 | 97.9 ± 5.7 |  |  |  | 

— publication PMC4368043 (ACS Chemical Neuroscience, 2014)
